Experimental data from different studies.
Each line is one published result; the experiments were not run side by side.
Organism: Mycobacterium tuberculosis
Read-out: microbial growth

SMILES | method | strain | time | MIC
FC(F)Oc1ccc(CCNc2cc(-c3ccccn3)nc3nncn23)cc1 | – | H37RV | – | 1.1 µM
C#CCNC(=O)c1c(-c2ccc(OC)cc2)oc2ccc(O)c(CN3CCCCC3)c12 | – | CDC1551 | – | 0.8 µM
c1ccc(CCOc2cc(-c3ccccn3)nc3ncnn23)cc1 | – | H37RV | – | > 100 µM
CCc1cc(=O)c2c(OCC(O)CN3CCOCC3)c3ccoc3c(OC)c2o1 (stereo not shown) | resazurin | – | 21 days | 64 µg/mL
[H]/N=C(/N)N[C@H]1[C@H](O)[C@@H](O)[C@H](O[C@@H]2O[C@@H](C)[C@](O)(C=O)[C@H]2O[C@@H]2O[C@@H](CO)[C@H](O)[C@@H](O)[C@@H]2NC)[C@@H](N/C(N)=N\[H])[C@@H]1O | resazurin | H37RV | – | 0.43 µM
CCc1ccc(CCNc2cc(-c3ccccn3)nc3nncn23)cc1 | – | H37RV | – | 0.12 µM
COc1cc(C=NNC(N)=S)ccc1OC(=O)CN1C(=O)CSC1=O | resazurin | H37RV | – | 5.23 µM
O=[N+]([O-])c1cn2c(n1)OC[C@@H](OCc1ccc(OC(F)(F)F)cc1)C2 | – | H37RV | – | 0.125 µg/mL
CO[C@H]1/C=C/O[C@@]2(C)Oc3c(C)c(O)c4c(O)c(c(/C=N/N5CCN(C6CCCC6)CC5)c(O)c4c3C2=O)NC(=O)/C(C)=C\C=C\[C@H](C)[C@H](O)[C@@H](C)[C@@H](O)[C@@H](C)[C@H](OC(C)=O)[C@@H]1C | resazurin | H37RV | 7 days | 0.2 µg/mL
CCc1cc(=O)c2c(O)c3ccoc3c(OC)c2o1 | resazurin | – | 21 days | 128 µg/mL
Cc1nc2[nH]c(=O)n(O)c(=O)c2s1 | – | – | – | 20.4 µM
CCc1cc(=O)c2c(OCC(O)CNC(C)C)c3ccoc3c(OC)c2o1 (stereo not shown) | resazurin | H37RV | 21 days | 64 µg/mL
COc1c(N2C[C@@H]3CCCN[C@@H]3C2)c(F)cc2c(=O)c(C(=O)O)cn(C3CC3)c12 | – | H37RV | – | 0.13 µM
CC[C@@H](CO)NCCN[C@@H](CC)CO | resazurin | H37RV | 7 days | 1.56 µg/mL
Clc1ccc(CCNc2cc(-c3ccccn3)nc3nnc(C4CC4)n23)cc1 | – | H37RV | 5 days | 17 to 50 µM
NNC(=O)c1ccncc1 | resazurin | H37RV | 5 days | 0.03 µg/mL
NNC(=O)c1ccncc1 | – | H37RV | – | 0.125 µg/mL
NC(=S)NN=Cc1ccc(OC(=O)CN2C(=O)CSC2=O)c(Br)c1 | resazurin | H37RV | – | 9.27 µM
CCCc1nc2[nH]c(=O)n(O)c(=O)c2s1 | – | – | – | 47.4 µM

SMILES | method | strain | time | MIC
Cc1ccc(CCNc2cc(C3CCCO3)nc3nncn23)cc1 (stereo not shown) | – | H37RV | – | 47 µM
NNC(=O)c1ccncc1 | – | H37RA | – | 0.34 µM
NC(=S)NN=Cc1ccc(OC(=O)CN2C(=O)CSC2=O)cc1 | resazurin | H37RV | – | 2.84 µM
Nc1nc2[nH]c(=O)n(O)c(=O)c2s1 | – | – | – | > 100 µM
CCc1cc(=O)c2c(OCC(O)CN(CC)CC)c3ccoc3c(OC)c2o1 (stereo not shown) | resazurin | H37RV | 21 days | 128 µg/mL
CC(CNc1cc(-c2ccccn2)nc2nncn12)c1ccccc1 (stereo not shown) | – | H37RV | 5 days | > 100 µM
CCOC(=O)c1c(-c2ccc(OC)cc2)oc2ccc(OCc3cn(C[C@H]4O[C@H](O[C@H]5O[C@H](CO)[C@@H](O)[C@H](O)[C@H]5O)[C@H](O)[C@@H](O)[C@@H]4O)nn3)c(CN3CCCCC3)c12 | – | CDC1551 | – | 77.3 µM
O=C(Cc1ccccc1)Nc1cc(-c2ccccn2)nc2nncn12 | – | H37RV | – | 2 µM
CO[C@H]1/C=C/O[C@@]2(C)Oc3c(C)c(O)c4c(O)c(c(/C=N/N5CCN(C)CC5)c(O)c4c3C2=O)NC(=O)/C(C)=C\C=C\[C@H](C)[C@H](O)[C@@H](C)[C@@H](O)[C@@H](C)[C@H](OC(C)=O)[C@@H]1C | resazurin | H37RV | 21 days | 0.5 µg/mL
CO[C@H]1/C=C/O[C@@]2(C)Oc3c(C)c(O)c4c(O)c(c(/C=N/N5CCN(C)CC5)c(O)c4c3C2=O)NC(=O)/C(C)=C\C=C\[C@H](C)[C@H](O)[C@@H](C)[C@@H](O)[C@@H](C)[C@H](OC(C)=O)[C@@H]1C | resazurin | H37RV | 7 days | 0.1 µg/mL
CCc1cc(=O)c2c(OCC(O)CNC(C)(C)C)c3ccoc3c(OC)c2o1 (stereo not shown) | resazurin | – | 21 days | 32 µg/mL
CCOC(=O)c1c(-c2ccc(OC)cc2)oc2ccc(OCc3cn(Cc4ccccc4)nn3)c(CN3CCCCC3)c12 | – | CDC1551 | – | 2.4 µM
CO[C@H]1/C=C/O[C@@]2(C)Oc3c(C)c(O)c4c(O)c(c(/C=N/N5CCN(C)CC5)c(O)c4c3C2=O)NC(=O)/C(C)=C\C=C\[C@H](C)[C@H](O)[C@@H](C)[C@@H](O)[C@@H](C)[C@H](OC(C)=O)[C@@H]1C | resazurin | H37RV | – | 0.152 µM
CC(=O)NC[C@H]1CN(c2ccc(N3CCOCC3)c(F)c2)C(=O)O1 | resazurin | H37RV | 21 days | 0.003 µg/mL
CC[C@@H](CO)NCCN[C@@H](CC)CO | resazurin | H37RV | 5 days | 1 µg/mL
O=c1[nH]c2nc(-c3cccnc3)sc2c(=O)n1O | – | – | – | > 100 µM
FC(F)(F)c1ccc(CCNc2cc(-c3ccccn3)nc3nnc(C4CC4)n23)cc1 | – | H37RV | 5 days | 17 to 50 µM
[H]/N=C(/N)N[C@H]1[C@H](O)[C@@H](O)[C@H](O[C@@H]2O[C@@H](C)[C@](O)(C=O)[C@H]2O[C@@H]2O[C@@H](CO)[C@H](O)[C@@H](O)[C@@H]2NC)[C@@H](N/C(N)=N\[H])[C@@H]1O | resazurin | H37RV | 21 days | 0.25 µg/mL
